Test results published in ChEMBL document CHEMBL1142361, “Phenylglycine and phenylalanine derivatives as potent and selective HDAC1 inhibitors (SHI-1)” (Bioorg Med Chem Lett, 2008).
In brackets after ≈: the same amount, converted by molar mass.

Columns and labels:
HCT-116 = assay: Antiproliferative activity against human HCT116 cells after 72 hrs; format: functional
[1] = Log D at pH 7 by HPLC; format: physicochemical; settings: buffer
[2] = Aqueous solubility at pH 7 by HPLC; format: physicochemical; settings: buffer
Summary of the method: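 A 200 µM sample in PBS-buffered water at pH 7 was agitated 24 h at room temperature and then filtered. A 100 µM reference was fully dissolved in MeOH:MeCN:DMSO (8:1:1). Both were run by the same high-throughput HPLC method, and the peak areas were compared to give the dissolved concentration. The assay caps at 200 µM.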

[3] = molecular target: Voltage-gated inwardly rectifying potassium channel KCNH2 (Homo sapiens, UniProt Q12809); assay: Inhibition of human ERG
[4] = Bioavailability in dog at 1 mg/kg, po; format: ADME, organism-based, Canis lupus familiaris; settings: in vivo
[5] = Clearance in dog at 0.5 mg/kg, iv and 1 mg/kg, po; format: ADME, organism-based, Canis lupus familiaris; settings: in vivo
[6] = Drug level in HCT116 cells xenografted mouse plasma at 65 mg/kg, ip qd after 2 hrs on day 21; format: ADME, organism-based, HCT-116; design: dose 65 mg/kg, route intraperitoneal
Summary of the method: (§1)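 Mice bearing HCT116 xenografts were dosed ip in a 21-day study at 50, 65 and 80 mg/kg alongside vehicle. Plasma drug levels were measured 2, 4 and 24 h post-dose.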

[7] = Selectivity for HDAC1 over HDAC6
[8] = Bioavailability in rhesus monkey at 1 mg/kg, po; format: ADME, organism-based, Macaca mulatta; settings: in vivo
[9] = Selectivity for HDAC1 over HDAC2
[10] = molecular target: T1, Histone deacetylase 8 (Homo sapiens) (UniProt Q9BY41); assay: Inhibition of HDAC8
T1 sequence (whole entry): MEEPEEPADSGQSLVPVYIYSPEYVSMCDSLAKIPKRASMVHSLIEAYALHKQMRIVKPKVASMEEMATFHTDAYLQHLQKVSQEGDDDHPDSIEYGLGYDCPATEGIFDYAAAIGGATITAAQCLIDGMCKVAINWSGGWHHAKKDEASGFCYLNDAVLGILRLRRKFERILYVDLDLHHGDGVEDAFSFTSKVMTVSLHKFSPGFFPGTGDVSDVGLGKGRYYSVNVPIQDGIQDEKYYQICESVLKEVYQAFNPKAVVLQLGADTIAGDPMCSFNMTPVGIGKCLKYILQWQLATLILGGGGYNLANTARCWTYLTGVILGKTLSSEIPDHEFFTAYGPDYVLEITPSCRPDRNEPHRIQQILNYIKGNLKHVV

[11] = Bioavailability in rat at 4 mg/kg, po; format: ADME, organism-based; settings: in vivo
[12] = Volume of distribution at steady state in rat at 2 mg/kg, iv and 4 mg/kg, po; format: ADME, organism-based; settings: in vivo, read-out: Vdss
[13] = molecular target: Histone deacetylase 3 (Homo sapiens) (UniProt O15379); assay: Inhibition of HDAC3
[14] = Selectivity for HDAC1 over HDAC5
[15] = molecular target: T2, Histone deacetylase 11 (Homo sapiens) (UniProt Q96DB2); assay: Inhibition of HDAC11
T2 sequence (whole entry): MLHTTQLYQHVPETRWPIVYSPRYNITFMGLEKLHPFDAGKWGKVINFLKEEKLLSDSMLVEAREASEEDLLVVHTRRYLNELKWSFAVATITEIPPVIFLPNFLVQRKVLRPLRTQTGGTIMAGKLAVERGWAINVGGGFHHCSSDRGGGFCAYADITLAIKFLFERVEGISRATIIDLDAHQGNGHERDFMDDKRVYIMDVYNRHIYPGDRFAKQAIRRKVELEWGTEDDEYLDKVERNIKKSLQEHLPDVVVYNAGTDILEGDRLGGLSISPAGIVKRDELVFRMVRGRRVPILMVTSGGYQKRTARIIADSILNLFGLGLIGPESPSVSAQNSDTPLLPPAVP

[16] = Volume of distribution at steady state in rhesus monkey at 0.5 mg/kg, iv and 1 mg/kg, po; format: ADME, organism-based, Macaca mulatta; settings: in vivo, read-out: Vdss
[17] = Clearance in rhesus monkey at 0.5 mg/kg, iv and 1 mg/kg, po; format: ADME, organism-based, Macaca mulatta; settings: in vivo
[18] = molecular target: Histone deacetylase 5 (Homo sapiens) (UniProt Q9UQL6); assay: Inhibition of HDAC5
[19] = Half life in dog at 0.5 mg/kg, iv and 1 mg/kg, po; format: ADME, organism-based, Canis lupus familiaris; settings: in vivo
[20] = molecular target: Histone deacetylase 4 (Homo sapiens) (UniProt P56524); assay: Inhibition of HDAC4
[21] = Drug level in HCT116 cells xenografted mouse plasma at 65 mg/kg, ip qd after 4 hrs on day 21; format: ADME, organism-based, HCT-116; design: dose 65 mg/kg, route intraperitoneal; summary of the method: as §1
[22] = Clearance in rat at 2 mg/kg, iv and 4 mg/kg, po; format: ADME, organism-based; settings: in vivo
[23] = Selectivity for HDAC1 over HDAC8
[24] = Volume of distribution at steady state in dog at 0.5 mg/kg, iv and 1 mg/kg, po; format: ADME, organism-based, Canis lupus familiaris; settings: in vivo, read-out: Vdss
[25] = Drug level in HCT116 cells xenografted mouse plasma at ip qd after 2 hrs on day 21
[26] = Drug level in HCT116 cells xenografted mouse plasma at ip qd after 4 hrs on day 21
[27] = Half life in rhesus monkey at 0.5 mg/kg, iv and 1 mg/kg, po; format: ADME, organism-based, Macaca mulatta; settings: in vivo
[28] = molecular target: T3, Histone deacetylase 7 (Homo sapiens) (UniProt Q8WUI4); assay: Inhibition of HDAC7
T3 sequence (whole entry): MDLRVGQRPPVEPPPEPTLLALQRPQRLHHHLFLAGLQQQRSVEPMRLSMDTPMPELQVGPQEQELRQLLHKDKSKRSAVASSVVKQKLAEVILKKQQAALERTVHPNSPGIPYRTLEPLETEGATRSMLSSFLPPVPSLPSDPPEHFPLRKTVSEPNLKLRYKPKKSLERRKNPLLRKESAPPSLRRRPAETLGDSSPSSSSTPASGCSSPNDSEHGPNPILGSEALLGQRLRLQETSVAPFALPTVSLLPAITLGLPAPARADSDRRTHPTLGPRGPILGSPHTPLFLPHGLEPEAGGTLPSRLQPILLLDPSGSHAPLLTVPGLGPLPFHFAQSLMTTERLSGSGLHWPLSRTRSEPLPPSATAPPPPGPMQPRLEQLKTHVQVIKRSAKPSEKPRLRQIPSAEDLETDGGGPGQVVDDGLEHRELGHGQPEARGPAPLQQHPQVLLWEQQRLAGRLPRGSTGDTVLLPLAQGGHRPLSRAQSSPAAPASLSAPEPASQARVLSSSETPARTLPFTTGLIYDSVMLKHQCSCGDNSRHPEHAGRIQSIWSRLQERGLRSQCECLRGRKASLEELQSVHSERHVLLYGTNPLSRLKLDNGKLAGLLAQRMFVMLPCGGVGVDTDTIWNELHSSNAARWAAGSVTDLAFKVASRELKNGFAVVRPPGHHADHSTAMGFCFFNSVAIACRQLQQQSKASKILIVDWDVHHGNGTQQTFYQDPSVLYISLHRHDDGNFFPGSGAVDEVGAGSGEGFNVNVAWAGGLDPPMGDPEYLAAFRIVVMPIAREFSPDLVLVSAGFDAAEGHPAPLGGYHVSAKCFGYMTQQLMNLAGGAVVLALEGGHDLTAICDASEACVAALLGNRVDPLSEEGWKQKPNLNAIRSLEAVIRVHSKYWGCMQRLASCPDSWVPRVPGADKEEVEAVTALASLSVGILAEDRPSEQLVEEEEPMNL

[29] = molecular target: T4, Protein deacetylase HDAC6 (Homo sapiens) (UniProt Q9UBN7); assay: Inhibition of HDAC6
T4 sequence (whole entry): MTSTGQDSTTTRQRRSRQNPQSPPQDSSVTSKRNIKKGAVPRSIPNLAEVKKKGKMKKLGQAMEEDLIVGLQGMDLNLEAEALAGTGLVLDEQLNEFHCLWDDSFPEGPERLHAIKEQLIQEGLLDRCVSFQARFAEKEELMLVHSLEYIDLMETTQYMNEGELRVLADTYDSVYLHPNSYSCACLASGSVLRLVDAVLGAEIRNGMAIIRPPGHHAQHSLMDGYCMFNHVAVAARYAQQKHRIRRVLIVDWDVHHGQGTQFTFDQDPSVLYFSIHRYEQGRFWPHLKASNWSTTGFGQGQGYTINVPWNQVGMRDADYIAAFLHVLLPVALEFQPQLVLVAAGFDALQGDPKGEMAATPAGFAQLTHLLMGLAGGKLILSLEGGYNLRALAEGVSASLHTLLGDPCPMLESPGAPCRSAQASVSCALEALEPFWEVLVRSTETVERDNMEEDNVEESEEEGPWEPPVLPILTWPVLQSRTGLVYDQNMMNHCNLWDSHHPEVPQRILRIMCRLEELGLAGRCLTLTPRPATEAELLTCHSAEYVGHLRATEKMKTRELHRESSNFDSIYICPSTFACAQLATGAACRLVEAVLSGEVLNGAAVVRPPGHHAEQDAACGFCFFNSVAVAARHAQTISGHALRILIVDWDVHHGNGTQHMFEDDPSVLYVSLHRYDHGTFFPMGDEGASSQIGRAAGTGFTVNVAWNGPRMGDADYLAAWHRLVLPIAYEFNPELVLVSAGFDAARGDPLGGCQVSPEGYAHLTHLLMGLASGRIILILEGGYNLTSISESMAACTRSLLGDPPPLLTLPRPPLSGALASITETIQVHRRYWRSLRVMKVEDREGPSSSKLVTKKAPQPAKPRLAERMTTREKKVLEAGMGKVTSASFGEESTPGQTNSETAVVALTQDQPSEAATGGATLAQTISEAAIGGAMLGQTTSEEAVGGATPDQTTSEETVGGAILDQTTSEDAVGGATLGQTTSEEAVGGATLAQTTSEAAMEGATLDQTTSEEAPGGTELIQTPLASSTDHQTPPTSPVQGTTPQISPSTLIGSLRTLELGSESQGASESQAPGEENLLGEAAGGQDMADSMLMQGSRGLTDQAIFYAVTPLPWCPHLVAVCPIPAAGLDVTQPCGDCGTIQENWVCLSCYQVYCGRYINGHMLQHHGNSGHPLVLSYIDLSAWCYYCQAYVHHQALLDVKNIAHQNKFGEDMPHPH

[30] = Half life in rat at 2 mg/kg, iv and 4 mg/kg, po; format: ADME, organism-based; settings: in vivo
[31] = Drug level in HCT116 cells xenografted mouse plasma at 65 mg/kg, ip qd after 24 hrs on day 21; format: ADME, organism-based, HCT-116; design: dose 65 mg/kg, route intraperitoneal; summary of the method: as §1
[32] = Selectivity for HDAC1 over HDAC3
[33] = Selectivity for HDAC1 over HDAC11
[34] = Selectivity for HDAC1 over HDAC4
[35] = Selectivity for HDAC1 over HDAC7
[36] = Drug level in HCT116 cells xenografted mouse plasma at ip qd after 24 hrs on day 21

Chain of Histone deacetylase 3 (Homo sapiens) (O15379 whole entry): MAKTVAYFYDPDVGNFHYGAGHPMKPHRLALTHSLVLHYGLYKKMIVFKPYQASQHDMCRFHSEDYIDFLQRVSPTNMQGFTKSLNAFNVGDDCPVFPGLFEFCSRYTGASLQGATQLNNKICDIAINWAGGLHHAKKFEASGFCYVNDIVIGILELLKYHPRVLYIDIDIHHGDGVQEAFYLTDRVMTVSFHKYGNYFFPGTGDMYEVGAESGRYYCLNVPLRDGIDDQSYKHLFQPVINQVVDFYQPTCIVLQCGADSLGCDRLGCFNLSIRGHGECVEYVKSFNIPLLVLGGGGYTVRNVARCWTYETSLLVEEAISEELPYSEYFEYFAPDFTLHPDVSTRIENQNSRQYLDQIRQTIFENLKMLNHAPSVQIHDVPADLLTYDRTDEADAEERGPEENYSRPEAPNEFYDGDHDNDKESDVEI
Chain of Voltage-gated inwardly rectifying potassium channel KCNH2 (Q12809 whole entry): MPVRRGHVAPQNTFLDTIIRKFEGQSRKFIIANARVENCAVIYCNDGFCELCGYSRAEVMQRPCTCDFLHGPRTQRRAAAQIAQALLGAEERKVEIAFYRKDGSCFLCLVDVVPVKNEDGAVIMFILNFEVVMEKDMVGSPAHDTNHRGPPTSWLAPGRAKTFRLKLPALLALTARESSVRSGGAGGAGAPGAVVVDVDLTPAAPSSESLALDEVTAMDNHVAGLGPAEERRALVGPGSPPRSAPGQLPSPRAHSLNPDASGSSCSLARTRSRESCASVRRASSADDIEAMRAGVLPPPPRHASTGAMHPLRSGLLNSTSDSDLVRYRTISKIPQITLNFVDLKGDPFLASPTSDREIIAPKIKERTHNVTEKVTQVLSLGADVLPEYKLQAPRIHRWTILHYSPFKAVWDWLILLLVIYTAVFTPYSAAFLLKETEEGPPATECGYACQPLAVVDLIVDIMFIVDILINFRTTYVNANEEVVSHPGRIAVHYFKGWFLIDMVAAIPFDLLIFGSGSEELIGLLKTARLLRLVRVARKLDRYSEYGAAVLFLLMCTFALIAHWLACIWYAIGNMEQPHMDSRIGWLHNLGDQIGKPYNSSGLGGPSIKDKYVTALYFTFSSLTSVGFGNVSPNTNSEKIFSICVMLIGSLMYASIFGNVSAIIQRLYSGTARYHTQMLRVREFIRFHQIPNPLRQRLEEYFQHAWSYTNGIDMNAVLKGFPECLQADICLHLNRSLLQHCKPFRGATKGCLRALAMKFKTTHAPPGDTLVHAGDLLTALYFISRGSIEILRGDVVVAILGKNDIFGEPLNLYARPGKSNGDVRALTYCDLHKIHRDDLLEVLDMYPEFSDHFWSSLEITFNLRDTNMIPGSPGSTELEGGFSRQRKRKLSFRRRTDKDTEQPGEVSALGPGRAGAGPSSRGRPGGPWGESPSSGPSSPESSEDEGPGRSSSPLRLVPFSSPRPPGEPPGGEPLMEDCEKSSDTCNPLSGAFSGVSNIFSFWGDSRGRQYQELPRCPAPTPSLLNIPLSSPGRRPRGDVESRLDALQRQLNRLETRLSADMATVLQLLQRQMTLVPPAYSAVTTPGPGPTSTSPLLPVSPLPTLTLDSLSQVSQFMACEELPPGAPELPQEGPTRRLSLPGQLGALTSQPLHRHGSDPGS
Chain of Histone deacetylase 4 (Homo sapiens) (P56524 whole entry): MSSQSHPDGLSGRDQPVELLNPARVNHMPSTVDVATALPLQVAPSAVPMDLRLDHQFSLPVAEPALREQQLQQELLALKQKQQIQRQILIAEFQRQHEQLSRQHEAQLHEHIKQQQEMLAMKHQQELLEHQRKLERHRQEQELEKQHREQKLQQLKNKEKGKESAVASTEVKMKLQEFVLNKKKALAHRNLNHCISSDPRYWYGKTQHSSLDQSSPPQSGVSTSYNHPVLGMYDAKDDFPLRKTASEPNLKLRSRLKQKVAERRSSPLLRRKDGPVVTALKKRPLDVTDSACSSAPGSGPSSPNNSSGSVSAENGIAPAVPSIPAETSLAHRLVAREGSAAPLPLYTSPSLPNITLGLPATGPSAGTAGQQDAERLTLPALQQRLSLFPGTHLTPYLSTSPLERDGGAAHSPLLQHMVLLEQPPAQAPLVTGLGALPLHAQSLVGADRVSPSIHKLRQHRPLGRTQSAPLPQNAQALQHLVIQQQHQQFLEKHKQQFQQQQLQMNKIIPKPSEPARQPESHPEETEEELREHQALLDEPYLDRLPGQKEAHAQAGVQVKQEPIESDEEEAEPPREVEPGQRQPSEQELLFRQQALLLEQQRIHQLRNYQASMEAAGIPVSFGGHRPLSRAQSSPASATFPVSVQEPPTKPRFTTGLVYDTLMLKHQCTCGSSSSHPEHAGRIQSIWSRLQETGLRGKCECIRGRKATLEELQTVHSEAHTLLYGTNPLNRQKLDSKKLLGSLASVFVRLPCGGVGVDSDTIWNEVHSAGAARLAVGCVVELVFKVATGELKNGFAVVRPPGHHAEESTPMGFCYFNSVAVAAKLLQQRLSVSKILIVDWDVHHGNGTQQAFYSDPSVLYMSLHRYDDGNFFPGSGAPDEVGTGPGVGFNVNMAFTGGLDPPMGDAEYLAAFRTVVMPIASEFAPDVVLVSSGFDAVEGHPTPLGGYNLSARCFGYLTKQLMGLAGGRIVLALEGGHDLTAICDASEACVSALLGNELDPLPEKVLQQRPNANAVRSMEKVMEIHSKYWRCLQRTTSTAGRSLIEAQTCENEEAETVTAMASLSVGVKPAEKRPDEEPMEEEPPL
Chain of Histone deacetylase 5 (Homo sapiens) (Q9UQL6 whole entry): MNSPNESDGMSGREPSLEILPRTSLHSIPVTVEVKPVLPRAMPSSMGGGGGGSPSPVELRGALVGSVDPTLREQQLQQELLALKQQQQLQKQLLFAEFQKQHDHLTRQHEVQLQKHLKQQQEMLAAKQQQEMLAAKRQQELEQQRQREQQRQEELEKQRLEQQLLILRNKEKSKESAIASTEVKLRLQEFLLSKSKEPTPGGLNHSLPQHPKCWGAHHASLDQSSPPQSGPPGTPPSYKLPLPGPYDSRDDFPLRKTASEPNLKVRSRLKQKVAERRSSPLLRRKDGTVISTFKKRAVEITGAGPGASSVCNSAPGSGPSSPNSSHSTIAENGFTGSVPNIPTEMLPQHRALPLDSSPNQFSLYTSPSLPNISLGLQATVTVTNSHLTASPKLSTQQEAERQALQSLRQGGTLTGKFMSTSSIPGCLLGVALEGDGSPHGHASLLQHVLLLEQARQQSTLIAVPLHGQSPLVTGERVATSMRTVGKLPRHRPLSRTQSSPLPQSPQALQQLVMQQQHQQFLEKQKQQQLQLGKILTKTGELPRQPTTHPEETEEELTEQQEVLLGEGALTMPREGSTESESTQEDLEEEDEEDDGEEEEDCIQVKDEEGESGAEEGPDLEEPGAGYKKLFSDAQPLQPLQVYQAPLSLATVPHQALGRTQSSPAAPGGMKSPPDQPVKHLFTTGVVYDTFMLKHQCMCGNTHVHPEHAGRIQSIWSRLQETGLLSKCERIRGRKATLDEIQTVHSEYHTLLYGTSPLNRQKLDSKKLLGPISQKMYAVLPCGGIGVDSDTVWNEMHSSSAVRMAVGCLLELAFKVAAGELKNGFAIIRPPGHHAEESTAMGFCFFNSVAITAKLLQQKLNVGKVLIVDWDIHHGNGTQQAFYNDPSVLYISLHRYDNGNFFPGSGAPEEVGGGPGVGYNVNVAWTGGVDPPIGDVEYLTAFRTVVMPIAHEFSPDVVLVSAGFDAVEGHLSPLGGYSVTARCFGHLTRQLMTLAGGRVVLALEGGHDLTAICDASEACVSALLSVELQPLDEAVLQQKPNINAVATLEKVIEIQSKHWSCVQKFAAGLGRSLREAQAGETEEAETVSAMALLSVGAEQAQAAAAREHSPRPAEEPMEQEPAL

CNC(=O)[C@@H](N)c1ccc(C(=O)Nc2cc(-c3cccs3)ccc2N)cc1
Activity (HCT-116): 480 nM

Nc1ccc(-c2cccs2)cc1NC(=O)c1ccc(C(N)C(=O)O)cc1 (stereo unspecified)
Activity (HCT-116): >20000 nM

CNC(=O)C(NC(C)=O)c1ccc(C(=O)Nc2cc(-c3cccs3)ccc2N)cc1 (stereo unspecified)
Activity (HCT-116): 620 nM

NC(=O)[C@H](N)c1ccc(C(=O)Nc2cc(-c3cccs3)ccc2N)cc1
Activity (HCT-116): 350 nM

CNC(=O)C(NC(=O)OC)c1ccc(C(=O)Nc2cc(-c3cccs3)ccc2N)cc1 (stereo unspecified)
Activity (HCT-116): 410 nM

Nc1ccc(-c2ccccc2)cc1NC(=O)c1ccccc1
Activity (HCT-116): 1700 nM

CNC(=O)NC(C(=O)NC)c1ccc(C(=O)Nc2cc(-c3cccs3)ccc2N)cc1 (stereo unspecified)
Activity (HCT-116): 960 nM

NC(=O)[C@@H](N)Cc1ccc(C(=O)Nc2cc(-c3cccs3)ccc2N)cc1
Activity (HCT-116): 260 nM

NC(=O)C(N)c1ccc(C(=O)Nc2cc(-c3cccs3)ccc2N)cc1 (stereo unspecified)
logD [1]: 1.49
solubility [2]: 185 µM (≈ 67.8 µg/mL)
Activity (HCT-116): 350 nM

CNC(=O)[C@H](N)c1ccc(C(=O)Nc2cc(-c3cccs3)ccc2N)cc1
Activity (HCT-116): 420 nM

CCOC(=O)C(N)c1ccc(C(=O)Nc2cc(-c3cccs3)ccc2N)cc1 (stereo unspecified)
IC50 [3]: 5.7 µM
Activity (HCT-116): 1100 nM

CN(C)C(=O)C(N)c1ccc(C(=O)Nc2cc(-c3cccs3)ccc2N)cc1 (stereo unspecified)
Activity (HCT-116): 420 nM

CNC(=O)C(NS(C)(=O)=O)c1ccc(C(=O)Nc2cc(-c3cccs3)ccc2N)cc1 (stereo unspecified)
Activity (HCT-116): 780 nM

NC(=O)[C@H](N)Cc1ccc(C(=O)Nc2cc(-c3cccs3)ccc2N)cc1
Activity (HCT-116): 390 nM

NC(=O)[C@@H](N)c1ccc(C(=O)Nc2cc(-c3cccs3)ccc2N)cc1
Activity (HCT-116): 510 nM

CNC(=O)C(N)c1ccc(C(=O)Nc2cc(-c3cccs3)ccc2N)cc1 (stereo unspecified)
bioavailability [4]: 17%
clearance [5]: 11 mL/min/kg
concentration at 2 h [6]: 28.6 µM
logD [1]: 1.57
Selectivity ratio [7]: > 5000
bioavailability [8]: 5%
Selectivity ratio [9]: 13
Activity [10]: 35 µM
bioavailability [11]: 27%
Vd [12]: 7.6 L/kg
Activity [13]: 3.4 µM
Selectivity ratio [14]: > 5000
Activity [15]: 3.6 µM
Vd [16]: 1.6 L/kg
clearance [17]: 16 mL/min/kg
Activity [18]: > 50 µM
half-life [19]: 5.4 h
Activity [20]: > 50 µM
concentration at 4 h [21]: 10 µM
clearance [22]: 38 mL/min/kg
Selectivity ratio [23]: 3500
Vd [24]: 3.2 L/kg
concentration at 2 h [25]: 17.9 µM
concentration at 4 h [26]: 4.1 µM
half-life [27]: 1.6 h
Activity [28]: > 50 µM
Activity [29]: > 50 µM
half-life [30]: 5.9 h
concentration at 24 h [31]: 0.02 µM
Selectivity ratio [32]: 340
Selectivity ratio [33]: 360
Selectivity ratio [34]: > 5000
Selectivity ratio [35]: > 5000
solubility [2]: 185 µM (≈ 70.4 µg/mL)
concentration at 24 h [36]: 0.01 µM
Activity (HCT-116): 450 nM

Nc1ccc(-c2cccs2)cc1NC(=O)c1ccccc1
logD [1]: 2.7
Activity (HCT-116): 720 nM
